As a reminder, the ED50 is the dose that gives a 50% effect, or the effect in half of the subjects. In general, Ki refers to the dissociation constant of the complex between target and ligand, obtained from inhibition or displacement. Low readings indicate a stronger hold on the target, high ones a looser hold on the target.

Experiment [1] is filed under the species Mus musculus. Put plainly: Antinociceptive response was determined in mice using hot plate flick method. In kind it is functional. In a few lines: (§1)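 Mice, 8 per dose, given analogues sc and placed on a 55.0 °C hot plate 5 min later. Two control latencies at least 10 min apart, normally 8–12 s. Endpoint is paw lick or jump. %MPE = [(test − control)/(40 − control)] × 100. ED50 with confidence limits, or percent effect at a single dose.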

For experiment [2], the species on record is Mus musculus. Kind of experiment: Antinociceptive response was determined in mice using spontaneous activity method. In kind it is functional. A digest of the protocol: (§2)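 Mice given 0.9% saline or analogue sc and put in individual photocell activity cages 5 min later. Beam interruptions counted over the next 10 min. ED50 with confidence limits, or percent effect at a single dose.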

Experiment [3] is filed under the species Mus musculus. Put plainly: Antinociceptive response was determined in mice using tail flick method. In kind it is functional. A digest of the protocol:
(§3)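 Mice; epibatidine analogues given i.t., tail-flick (D'Amour–Smith) latency read 5 min later. Baseline 2–4 s, 10 s cutoff. %MPE = [(test − control)/(10 − control)] × 100. Eight to twelve mice per dose, at least four doses for dose–response; ED50 with confidence limits, or percent effect at a single dose.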
A general note: Hot-plate and tail-flick tests time the reaction to a heat stimulus.

The species entered for experiment [4] is Mus musculus. Kind of experiment: Antinociceptive response was determined in mice using hypothermia method. In kind it is functional. In a few lines: (§4)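 Rectal temperature in mice by thermistor probe inserted 24 mm, read just before and at several times after sc saline or analogue. ED50 with confidence limits, or change at a single dose.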
Experiment [5] has as its system Mus musculus. Kind of experiment: Percent effect on the body temperature was measured at a dose of 10 mg/kg. In kind it is functional.
For experiment [6], the system named is Mus musculus. Kind of experiment: Antinociceptive response was determined in mice at a dose of 10 mg/kg using hot plate flick method. Format: functional. A digest of the protocol:
as §1

Experiment [7] concerns Mus musculus. Kind of experiment: Antinociceptive response was determined in mice at a dose of 10 mg/kg using hypothermia method. In kind it is functional. A digest of the protocol:
as §4

Experiment [8] has as its target Neuronal acetylcholine receptor; alpha4/beta2 (Rattus norvegicus, UniProt P09483+P12390). Kind of experiment: Inhibition of alpha beta[3H]epibatidine binding to Nicotinic acetylcholine receptor alpha4-beta2 of rat cerebral cortex. In kind it is tissue-based.
The test system of experiment [9] is Mus musculus. Kind of experiment: Antinociceptive response was determined in mice at a dose 10 mg/kg using tail flick method. In kind it is functional. In a few lines:
as §3

The test system of experiment [10] is Mus musculus. Kind of experiment: Antinociceptive response was determined in mice at a dose of 10 mg/kg using spontaneous activity method. In kind it is functional. A digest of the protocol: as §2
For experiment [11], the target named is Neuronal acetylcholine receptor subunit alpha-7 (Rattus norvegicus, UniProt Q05941). Put plainly: Inhibition of [125I]-iodo-MLA binding to Nicotinic acetylcholine receptor alpha-7 of rat cerebral cortex. In kind it is tissue-based.
Sequence of Neuronal acetylcholine receptor subunit alpha-7 (Q05941 whole entry): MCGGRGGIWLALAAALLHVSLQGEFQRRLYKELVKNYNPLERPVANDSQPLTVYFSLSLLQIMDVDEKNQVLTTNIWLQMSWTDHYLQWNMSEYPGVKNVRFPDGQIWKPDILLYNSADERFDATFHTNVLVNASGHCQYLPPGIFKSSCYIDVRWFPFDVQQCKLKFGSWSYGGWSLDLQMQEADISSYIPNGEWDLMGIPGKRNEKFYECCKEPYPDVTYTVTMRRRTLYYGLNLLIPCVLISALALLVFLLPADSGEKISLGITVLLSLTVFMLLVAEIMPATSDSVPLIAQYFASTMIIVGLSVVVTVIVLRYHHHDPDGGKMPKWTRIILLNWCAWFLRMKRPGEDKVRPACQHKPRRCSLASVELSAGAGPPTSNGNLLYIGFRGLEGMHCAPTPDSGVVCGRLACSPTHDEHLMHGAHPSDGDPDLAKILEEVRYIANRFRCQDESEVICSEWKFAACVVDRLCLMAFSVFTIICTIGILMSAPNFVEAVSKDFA
The subject of experiment [12] is Mus musculus. Put plainly: Antinociceptive response was determined in mice at a dose 15 mg/kg using tail flick method. In kind it is functional. In a few lines: as §3
Experiment [13] relates to Mus musculus. Put plainly: Percent effect on the body temperature was measured at a dose of 1 mg/kg. In kind it is functional.
Experiment [14] relates to Mus musculus. Kind of experiment: Antinociceptive response was determined in mice at a dose of 15 mg/kg using hot plate flick method. In kind it is functional. A digest of the protocol: as §1
Experiment [15] relates to Mus musculus. Put plainly: Antinociceptive response was determined in mice at a dose of 1 mg/kg using hot plate flick method. Format: functional.
Experiment [16] concerns Mus musculus. Kind of experiment: Percent effect on the body temperature was measured at a dose of 5 mg/kg. Format: functional.

The source made the active and inactive calls.

Sequence of Neuronal acetylcholine receptor; alpha4/beta2 (P09483 whole entry): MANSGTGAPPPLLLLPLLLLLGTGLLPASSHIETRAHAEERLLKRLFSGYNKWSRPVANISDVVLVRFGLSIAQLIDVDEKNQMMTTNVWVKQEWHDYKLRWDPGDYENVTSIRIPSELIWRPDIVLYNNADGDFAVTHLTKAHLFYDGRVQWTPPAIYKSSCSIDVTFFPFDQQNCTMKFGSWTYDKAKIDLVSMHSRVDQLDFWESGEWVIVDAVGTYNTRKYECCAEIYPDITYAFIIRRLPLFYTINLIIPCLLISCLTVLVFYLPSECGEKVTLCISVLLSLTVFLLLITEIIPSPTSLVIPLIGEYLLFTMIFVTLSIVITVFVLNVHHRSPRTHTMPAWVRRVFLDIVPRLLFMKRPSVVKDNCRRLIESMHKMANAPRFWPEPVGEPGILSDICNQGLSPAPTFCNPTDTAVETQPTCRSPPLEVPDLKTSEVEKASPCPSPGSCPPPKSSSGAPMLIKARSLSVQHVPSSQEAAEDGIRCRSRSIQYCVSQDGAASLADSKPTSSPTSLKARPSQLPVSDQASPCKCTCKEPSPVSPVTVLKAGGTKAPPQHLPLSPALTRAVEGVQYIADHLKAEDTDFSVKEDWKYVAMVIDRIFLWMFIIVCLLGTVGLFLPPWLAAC
Sequence of Neuronal acetylcholine receptor; alpha4/beta2 (P12390 whole entry): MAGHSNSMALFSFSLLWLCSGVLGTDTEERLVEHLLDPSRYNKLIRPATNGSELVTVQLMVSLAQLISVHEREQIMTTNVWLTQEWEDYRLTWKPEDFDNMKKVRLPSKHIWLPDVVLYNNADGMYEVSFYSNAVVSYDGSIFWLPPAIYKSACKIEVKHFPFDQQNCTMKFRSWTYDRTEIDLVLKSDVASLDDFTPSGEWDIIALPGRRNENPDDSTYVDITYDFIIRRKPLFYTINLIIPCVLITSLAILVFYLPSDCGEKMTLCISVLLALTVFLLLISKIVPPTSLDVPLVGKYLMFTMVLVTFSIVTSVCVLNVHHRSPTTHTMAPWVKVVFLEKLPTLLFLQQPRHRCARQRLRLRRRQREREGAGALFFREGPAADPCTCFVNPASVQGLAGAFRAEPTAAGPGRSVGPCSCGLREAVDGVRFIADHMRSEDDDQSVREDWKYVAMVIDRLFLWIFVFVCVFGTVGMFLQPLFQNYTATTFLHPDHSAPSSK

With `CN1CCC[C@H]1c1cccnc1` [NICOTINE], the ED50 is 0.65 mg/kg in the experiment listed under Mus musculus [1], 0.5 mg/kg in the experiment filed under Mus musculus [2], 1.3 mg/kg in the experiment listed under Mus musculus [3] and 1 mg/kg in the experiment listed under Mus musculus [4].
`Fc1ncc(C2CC3CCC2N3)cc1-c1cccc(Cl)c1` (centres undefined): the Body temperature in the experiment with Mus musculus [5] was determined as 0%. Moreover, the values for the AD50 in the experiment listed under Mus musculus [1] and in the experiment filed under Mus musculus [3] were 0.45 mg/kg and 0.01 mg/kg, respectively. Also, in the experiment with Mus musculus [6], the ED50 worked out at 14 mg/kg. The Response in the experiment on Mus musculus [7] was determined as 0%; with Mus musculus [9], 3%; with Mus musculus [10] it was 15%. Further, in experiment [8], the Ki is 0.07 nM.
Regarding `Fc1ncc(C2CC3CCC2N3)cc1-c1ccc(Cl)cc1` (centres undefined), in the experiment on Mus musculus [5], the Body temperature amounted to 0%. The AD50 worked out at 0.26 mg/kg in the experiment filed under Mus musculus [1] and 0.0003 mg/kg in the experiment listed under Mus musculus [3]. This molecule showed an ED50 in the experiment with Mus musculus [6] of 7 mg/kg. For the same molecule, the results for the Response in the experiment on Mus musculus [7], with Mus musculus [9] and in the experiment on Mus musculus [10] were 0%, 2% and 50%, respectively. This molecule also registered a Ki in [8] of 0.04 nM.
`Fc1ncc(C2CC3CCC2N3)cc1-c1ccccc1` (stereo in doubt; (-)-5a): the AD50 stood at 0.7 mg/kg in the experiment listed under Mus musculus [1] and 0.08 mg/kg in the experiment filed under Mus musculus [3]. This molecule also showed an ED50 in the experiment on Mus musculus [6] of 10 mg/kg. Moreover, the Ki in experiment [11] was more than 2000 nM; in experiment [8], 0.26 nM. Moreover, the figures for the Response in the experiment on Mus musculus [7] (10 mg/kg) and with Mus musculus [12] were -0.8% and 5%, respectively.
For `O=[N+]([O-])c1ccc(-c2cc(C3CC4CCC3N4)cnc2F)cc1` (centres undefined), the AD50 in the experiment filed under Mus musculus [1] was found to be 0.12 mg/kg; in the experiment filed under Mus musculus [3], 0.003 mg/kg. This molecule also returned an ED50 in the experiment listed under Mus musculus [2] of 0.22 mg/kg. This molecule also gave a Body temperature in the experiment with Mus musculus [13] of 0%. For the same molecule, the Response in the experiment on Mus musculus [9] stood at 5%.
For the molecule `Clc1ccc([C@H]2C[C@@H]3CC[C@H]2N3)cn1` [(-)-EPIBATIDINE], the ED50 was 0.004 mg/kg in the experiment listed under Mus musculus [1], 0.004 mg/kg in the experiment filed under Mus musculus [3] and 0.001 mg/kg in the experiment filed under Mus musculus [4].
In the case of `Fc1ccc(C2CC3CCC2N3)cn1` (centres undefined), in [8], the affinity, expressed as Ki, was 0.02 nM.
Turning to `Fc1ncc(C2CC3CCC2N3)cc1-c1ccccc1` (racemic), the AD50 in the experiment filed under Mus musculus [1] amounted to 1.2 mg/kg; in the experiment listed under Mus musculus [3], 0.5 mg/kg. Moreover, the ED50 was determined as 4 mg/kg in the experiment on Mus musculus [14] (Mus musculus, read-out: ED50) and 4.7 mg/kg in the experiment filed under Mus musculus [2]. For the same molecule, the Ki in [11] was more than 2000 nM. In addition, the Response in the experiment with Mus musculus [7] (10 mg/kg) is recorded as -0.5%; in the experiment with Mus musculus [12], 3%.
In the case of `COc1ccc(-c2cc(C3CC4CCC3N4)cnc2F)cc1` (centres undefined), the AD50 stood at 0.52 mg/kg in the experiment filed under Mus musculus [1] and 0.05 mg/kg in the experiment filed under Mus musculus [3]. The ED50 in the experiment filed under Mus musculus [2] was 3.6 mg/kg; in the experiment on Mus musculus [6] it was 16 mg/kg. For the same molecule, the figures for the Response in the experiment with Mus musculus [7] and with Mus musculus [9] were 0% and 2%, respectively. In experiment [8], this molecule gave a Ki of 0.06 nM. The molecule also yielded a Body temperature in the experiment with Mus musculus [13] of 10%.
Consider `Fc1cccc(-c2cc(C3CC4CCC3N4)cnc2F)c1` (centres undefined), for which the ED50 was 3.3 mg/kg in the experiment listed under Mus musculus [1], 0.36 mg/kg in the experiment filed under Mus musculus [2], 3.5 mg/kg in the experiment listed under Mus musculus [3] and 1.8 mg/kg in the experiment filed under Mus musculus [4]. Moreover, the AD50 in the experiment listed under Mus musculus [3] was 0.005 mg/kg; in the experiment on Mus musculus [15] it was 20 mg/kg. In the experiment on Mus musculus [13], this molecule displayed a Body temperature of 0%.
With `Nc1cccc(-c2cc(C3CC4CCC3N4)cnc2F)c1` (centres undefined), the AD50 in the experiment listed under Mus musculus [1] came to 0.82 mg/kg; in the experiment listed under Mus musculus [3], 0.009 mg/kg. The ED50 in the experiment listed under Mus musculus [2] turned out to be 8.5 mg/kg; in the experiment on Mus musculus [6], 4 mg/kg. Besides, the Response with Mus musculus [7] is listed as 0%; with Mus musculus [9] it was 1%. The same molecule displayed a Ki in experiment [8] of 0.16 nM. This molecule came in with a Body temperature in the experiment on Mus musculus [16] of 5%.
For the molecule `Fc1ccc(-c2cc(C3CC4CCC3N4)cnc2F)cc1` (centres undefined), the results for the AD50 in the experiment listed under Mus musculus [1] and in the experiment listed under Mus musculus [3] were 0.23 mg/kg and 0.0005 mg/kg, respectively. Besides, the ED50 in the experiment filed under Mus musculus [2] worked out at 2 mg/kg; in the experiment with Mus musculus [6] it was 15 mg/kg. Besides, the results for the Response with Mus musculus [7] and with Mus musculus [9] were 10% and 2%, respectively. The same molecule showed a Ki in experiment [8] of 0.02 nM. Besides, in the experiment with Mus musculus [13], the Body temperature result is “inactive”.
`COc1cccc(-c2cc(C3CC4CCC3N4)cnc2F)c1` (centres undefined) displayed a Body temperature in the experiment with Mus musculus [5] of 0%. The AD50 is 2 mg/kg in the experiment listed under Mus musculus [1] and 0.008 mg/kg in the experiment listed under Mus musculus [3]. In addition, the ED50 worked out at 6 mg/kg in the experiment filed under Mus musculus [2] and 8 mg/kg with Mus musculus [6]. The Response in the experiment on Mus musculus [7] and with Mus musculus [9] was 0% in each case. The molecule further showed a Ki in experiment [8] of 0.12 nM.
Consider `O=[N+]([O-])c1cccc(-c2cc(C3CC4CCC3N4)cnc2F)c1` (centres undefined), for which the results for the AD50 in the experiment filed under Mus musculus [1] and in the experiment filed under Mus musculus [3] were 0.13 mg/kg and 0.0005 mg/kg, respectively. For the same molecule, the ED50 in the experiment filed under Mus musculus [2] came out at 6.5 mg/kg; with Mus musculus [6], 20 mg/kg. Also, the Response stood at 0% with Mus musculus [7] and 3% with Mus musculus [9]. Further, the affinity in [8] corresponds to a Ki of 0.05 nM. In the experiment on Mus musculus [16], this molecule displayed a Body temperature of 5%.
Regarding `Nc1ccc(-c2cc(C3CC4CCC3N4)cnc2F)cc1` (centres undefined), the AD50 in the experiment filed under Mus musculus [1] stood at 1.8 mg/kg; in the experiment filed under Mus musculus [3], 0.005 mg/kg. The ED50 in the experiment filed under Mus musculus [2] amounted to 6 mg/kg; in the experiment on Mus musculus [6] it was 10 mg/kg. In addition, the Response came out at 0% with Mus musculus [7] and 2% with Mus musculus [9]. Also, the Ki in experiment [8] turned out to be 0.09 nM. For the same molecule, the Body temperature in the experiment with Mus musculus [16] worked out at 0%.
As for `Fc1ncc(C2CC3CCC2N3)cc1-c1ccccc1` (single isomer, unassigned; (+)), the AD50 in the experiment filed under Mus musculus [1] worked out at 2.4 mg/kg; in the experiment filed under Mus musculus [3], 1 mg/kg. For the same molecule, the ED50 in the experiment with Mus musculus [14] (dose 15 mg/kg) came out at 8 mg/kg. In addition, in [11], the Ki is more than 2000 nM. In addition, the Response in the experiment on Mus musculus [7] (10 mg/kg) is reported as -0.4%; with Mus musculus [12], 7%.

For the origin of these results see ChEMBL document CHEMBL1138739, “Synthesis, nicotinic acetylcholine receptor binding, and antinociceptive properties of 2'-fluoro-3'-(substituted phenyl)deschloroepibatidine analogues. Novel nicotinic antagonist” (J Med Chem, 2004).
